Measured values collected from several papers.
Each line is one published result; the experiments were not run side by side.
Organism: Leishmania infantum
Read-out: parasite growth

For `Cc1ccc(-c2c(-c3ccccn3)nc3n2CCC3)cc1`, the EC50 was 0.501 µM (5 days; intracellular, amastigote).
`O=C(N[C@@H](CCc1ccccc1)C(=O)c1cc(-c2ccccc2)on1)[C@H](Cc1ccccc1)NC(=O)N1CCOCC1` (single isomer, unassigned) gave an IC50 of over 64 µM (intracellular, amastigote).
`CCCCCCCCCCCCCCCCOP(=O)([O-])OCC[N+](C)(C)C` has an IC50 of 5.28 µM (imaging; intracellular, amastigote).
For `Fc1ccc(Nc2c(-c3cccnn3)nc3ccccn23)cc1`, the IC50 was 34.6 µM (intracellular, amastigote).
`CCCCCCCCCCCCCCCCC#CC(=O)O` gave an IC50 of 50.6 µM (52 h; promastigote).
For `O=C(N[C@@H](Cc1ccccc1)C(=O)c1nc2ccccc2s1)[C@H](Cc1ccccc1)NC(=O)N1CCOCC1`, the IC50 was 12.7 µM (intracellular, amastigote).
With `c1ccc(-c2nc3n(c2-c2ccc4cccnc4c2)CCC3)nc1` the EC50 was 3.98 µM (5 days; intracellular, amastigote).
`O=C(N[C@@H](Cc1ccccc1)C(=O)c1nccs1)[C@H](Cc1ccccc1)NC(=O)N1CCOCC1` has an IC50 of over 64 µM (intracellular, amastigote).
`CCCCCCCCCCCCCCCCOP(=O)([O-])OCC[N+](C)(C)C` gave an EC50 of 8.3 µM (imaging; mouse Macrophage; 5 days; intracellular, amastigote).
